High-throughput results: PubChem BioAssay, several laboratories
HCT116 PTEN-null – suppresses growth of cells with PTEN deletion. HCT116 PTEN-null viability, CellTiter-Glo, 60 h; hits give low values. viability, % at 10 µM. 140,000 tested, 1.2% active;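 active = viability at or below a set limit, 4 SD under the median of all tested compounds, cut at about 3.7% in these data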;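 note: PTEN knockout HCT116 line with beta catenin targeted HCT116 as companion control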
H69AR growth 86K – blocks growth of human H69AR lung tumor cells. 85,000 tested, 6% active. H69AR lung tumor viability, ATP luminescence, 72 h; hits give low values. AID 598. viability, % at 10 µM;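 active = viability at or below 40%; inactive = viability above 40%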;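 note: multidrug resistant small cell line overexpressing MRP-1 efflux transporter; 100% = mean luminescence of untreated control wells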
bCat KO growth – beta-catenin-lacking colon tumor cell growth suppression | HCT116 beta-catenin knockout viability, CellTiter-Glo, 60 h; hits give low values | viability, % at 10 µM | 140,000 tested, 1.5% active | AID 818;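 active = viability at or under a set limit, the compound median less 4 SD, cut at about 6% in these data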;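 note: 0% = Hyamine 1622 control at 20 µM and 100% = untreated cell control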
HUVEC inhibit – human endothelial cell proliferation inhibition; viability, % at 10 µM (by protocol); HUVEC proliferation, CellTiter-Glo luminescence, 72 h; hits give low values; 86,000 tested, 1.1% active;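 active = viability at or below 30%; inactive = viability above 30%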;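 note: 100% = median luminescence of DMSO-only cell control wells on each plate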
Candida biofilm – kills Candida albicans biofilms | C. albicans biofilm + clotrimazole, Alamar Blue | AID 834 | 85,000 tested, 0.14% active | inhibition, % at 6 µM;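 active = inhibition above 20%; inactive = inhibition below 20%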;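 note: preformed 24 hr biofilms exposed to compound for 48 hr; 0% = biofilm without compound and 100% = blank killed by clotrimazole plus chlorhexidine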
Lung fibro prol – blocks proliferation of human lung fibroblasts; LL 47 human lung fibroblast viability, ATP luminescence; hits give low values; viability, % at 10 µM; 85,000 tested, 1.1% active; AID 719;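 active = viability at or below 50% in the single dose screen; inactive = viability above 50%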;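 note: compound exposure lasted 72 h before the ATP readout; 100% = median luminescence of untreated cell-only wells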
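Benchmarks: Cell-only wells, no compound | Test system: LL 47 human lung fibroblasts, passage 12 or lower | Input: 1,150 cells/well | Measured by: CellTiter-Glo luminescence measuring cellular ATP | Medium: IMEM, 15% FBS supplement | Schedule: Overnight attachment after seeding, then 72 h compound exposure at 37 °C | Doses: Compound addition at 0.1% DMSO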
The depositor's hits bear a star; . = no result given. The entries come from a sample that favours hits as a whole.

SMILES | HCT116 PTEN-null | H69AR growth 86K | bCat KO growth | HUVEC inhibit | Candida biofilm | Lung fibro prol
CC(C)(C)c1ccc(C(=O)N/C(N)=N/c2nc3ccccc3o2)cc1 | 82.0 | 45.1 | 71.0 | 79.8 | 2.2 | 104.5
CCc1ccc(C2=CC(c3cc(Br)ccc3F)n3ncnc3N2)cc1 (stereo not given) | 98.2 | 17.9* | 79.2 | 57.6 | 2.6 | 58.5
CCCCNC(=O)c1cc2c(=O)n3cccc(C)c3nc2n1C | . | 42.2 | . | 75.2 | 7.9 | 96.3
CCN(CCNC(=O)Nc1ccc(Cl)cc1)c1ccccc1 | 17.5 | 7.2* | 42.6 | 102.5 | 9.1 | 96.2
N=c1nc(N)nc2n1NC(c1ccc(F)cc1)=CS2 | 76.4 | 93.1 | 70.4 | 29.8* | 4.7 | 90.7
O=S(=O)(CCOc1ccccc1)c1nc2ccccc2[nH]1 | 30.4 | 0.3* | 12.9 | 78.4 | 2.1 | 85.4
COc1ccc(C(=O)Nc2ccc(Cl)c(Cl)c2)c(OC)n1 | 74.3 | 47.1 | 68.6 | 81.1 | 3.8 | 81.4
c1ccc(CCn2c3ccccc3c3nnc(SCc4ccc5nonc5c4)nc32)cc1 | 60.0 | 86.7 | 65.2 | 74.7 | 0.9 | 79.5
CCOC(=O)C1=C(C)N=c2s/c(=C\c3ccncc3)c(=O)n2C1c1ccc2c(c1)OCO2 (stereo not given) | 9.9 | 3.0* | 12.9 | 50.1 | -0.1 | 70.6
CSc1ccc(-c2nnn(CC(=O)NCc3ccccc3)n2)cc1 | 49.5 | 25.1* | 53.7 | 70.1 | 6.1 | 92.0
Cn1cc(C(=O)c2ccc(Cl)cc2Cl)cc1C(=O)N/N=C(\N)COc1cccc(C(F)(F)F)c1 | 7.9 | 27.0* | 5.2* | 69.1 | 11.5 | 77.4
CSc1nnc(-c2ccccc2)o1 | 103.2 | 98.0 | 104.0 | 96.4 | 6.8 | 100.7
c1ccc(CCNc2ncnc3c2cnn3-c2ccccc2)cc1 | 86.1 | 74.4 | 80.8 | 95.7 | 3.9 | 110.7
O=C(NCc1cccs1)C1CC(c2ccccc2O)=NO1 (stereo not given) | 111.5 | 81.7 | 78.2 | 70.7 | 4.3 | 93.7
COc1ccc(OC)c(Nc2cc(C)nc3ccccc23)c1 | 23.9 | 107.3 | 27.5 | 81.7 | 4.5 | 86.9
CS(=O)(=O)c1ccc2nc(NC(=O)c3ccco3)sc2c1 | 86.8 | . | 94.8 | . | . | .
COc1ccccc1N1CCN(CC(=O)Nc2ccc(CN3CCCCC3)cc2)CC1 | 102.5 | 83.3 | 91.2 | 88.4 | 1.2 | 100.8
CC(C)Cc1nc2oc3c(NCCCN4CCOCC4)ncnc3c2c2c1CCC2 | 43.4 | 54.9 | 39.4 | 75.2 | 0.5 | 94.0
CC1CCC(C(C)C)C(OC(=O)Cn2c(-c3ccccc3)[n+](C)c3ccccc32)C1 (stereo not given) | 1.9* | . | 1.4* | . | . | .
COc1ccc(S(=O)(=O)N2N=C(C)Oc3ccccc3C2=O)cc1 | 17.6 | 16.0* | 18.4 | 58.4 | 8.1 | 46.5*
Cc1nn(-c2ccccc2)c(Cl)c1C(=O)N1CCN(c2ncnc3c2cnn3-c2ccccc2)CC1 | 7.1 | 33.9* | 6.0* | 2.7* | 5.4 | 54.7
CCOC(=O)COc1ccc(S(=O)(=O)NCCC2=CCCCC2)cc1 | 84.5 | 92.1 | 91.2 | 4.4* | 4.4 | 92.8
O=S1(=O)C=C(Sc2nnc(-c3ccccc3)o2)c2ccccc21 | 0.9* | 0.3* | 1.2* | 10.7* | 3.9 | .
CCOC(=O)C1CCN(C(=O)c2sc3nc(-c4ccc(F)cc4)cn3c2C)CC1 | 72.3 | 35.3* | 68.4 | 94.2 | 4.7 | 97.4
O=C1c2ccccc2NC(c2ccc(-c3ccc(Br)cc3)o2)N1O (stereo not given) | 3.4* | . | 4.5* | . | . | .
SMILES | HCT116 PTEN-null | H69AR growth 86K | bCat KO growth | HUVEC inhibit | Candida biofilm | Lung fibro prol
COCCN(C(=O)Cc1cccs1)C(C(=O)NCc1ccc(OC)cc1)c1ccc(C)cc1 (stereo not given) | 76.7 | . | 71.7 | . | . | .
COc1cc(NCCCCCCCN)c2ncccc2c1 | 2.3* | 101.9 | 1.7* | 3.1* | 6.0 | 22.7*
CCOC(=O)c1[nH]c(C)c(C(=O)Nc2ccc(C)c(Cl)c2)c1C | 38.4 | 31.9* | 46.0 | 61.6 | 5.8 | 79.5
COc1ccc(C(=O)N(Cc2ccco2)Cc2cc3cc(C)ccc3[nH]c2=O)cc1OC | . | 41.4 | . | 101.6 | -3.2 | 100.8
Cc1ccc(NC(=O)CSc2ncnc3ccccc23)cc1S(=O)(=O)N1CCCCCC1 | 74.0 | . | 73.3 | . | . | .
COc1ccc(NC(=S)N2CCNC(=O)C2CC(=O)Nc2cccc(Cl)c2C)cc1 (stereo not given) | 89.9 | . | 93.8 | . | . | .
COc1cccc(Nc2nc(NCC3CCCO3)c3ccccc3n2)c1 (stereo not given) | 1.2* | 64.2 | 1.3* | 35.5 | -2.9 | 22.7*
Cc1ccc(S(=O)(=O)N2CCC(C(=O)NC3CCCCCC3)CC2)cc1 | 104.9 | 29.7* | 112.0 | 99.2 | -8.0 | .
CCNc1nc(SCCOc2ccc(C)cc2)nc(N(C)C)n1 | 66.3 | 31.4* | 74.5 | 96.8 | 9.4 | 84.9
O=C(CN1CCN(Cc2ccccc2)CC1)c1ccccc1 | 101.4 | 86.8 | 93.4 | 104.2 | 9.8 | 96.4
COCCCNC(=O)c1sc2ncnc(N3CCc4ccccc4C3)c2c1C | 23.4 | 27.7* | 28.4 | 59.8 | 6.4 | 67.6
O=C(COC(=O)CCc1c[nH]c2ccccc12)NC(c1ccccc1)c1ccccc1 | 97.4 | . | 94.8 | . | . | .
CCCn1c(N2CCC(Cc3ccccc3)CC2)nc2c1c(=O)[nH]c(=O)n2C | 60.8 | 41.3 | 65.7 | 77.2 | 9.1 | 89.9
O=c1/c(=C/c2ccc([N+](=O)[O-])cc2)sc2n1CCCN=2 | 14.9 | . | 2.1* | . | . | .
O=C(CC1(O)C(=O)N(Cc2ccccc2)c2ccccc21)c1ccncc1 (stereo not given) | 15.2 | 17.4* | 13.8 | 74.6 | 5.8 | 98.0
O=[N+]([O-])c1ccc(COc2ccc(-c3[nH]ncc3-c3ccccc3)c(O)c2)cc1 | 47.6 | . | 59.1 | . | . | .
Cc1ccc(Cl)cc1N1CCN(C(=O)C2CCN(S(=O)(=O)c3cccnc3)CC2)CC1 | 51.5 | 51.0 | 44.8 | 91.7 | 11.0 | 94.7
CCCN(CCC)CCCNC(=O)c1cc2cc3ccc(OC)cc3nc2o1 | 42.2 | 87.6 | 57.9 | 108.0 | 4.2 | 105.9
Cn1c(/C(C#N)=C(\O)COc2ccc3ccccc3c2)nc2ccccc21 | 46.3 | 12.2* | 54.6 | 57.9 | . | 83.6
CCCC(=O)NC(c1ccccc1Cl)c1c(O)ccc2ccccc12 (stereo not given) | 49.2 | . | 60.7 | . | . | .
Cc1cc(C)nc(N2CCC(C(=O)NCC3CCCCC3)CC2)n1 | 98.5 | 93.5 | 100.6 | 98.1 | 1.3 | 102.8
CC1(C)Cc2c(cnn2-c2ccccc2)-c2c1c1ccccc1n2CC(O)CBr (stereo not given) | 67.3 | 15.8* | 72.5 | 57.6 | 1.8 | 81.9
O=c1[nH]c2cc3c(cc2cc1CN(CCc1ccccc1)Cc1nnnn1C1CCCC1)OCCO3 | 82.5 | 35.5* | 74.3 | 77.2 | -3.6 | 96.9
Cc1c(Cl)cccc1NC(=O)[C@@H](NC(=O)c1ccccc1Cl)C(C)C | 47.8 | . | 76.5 | . | . | .
Cc1cc(C)n(-c2nc3c(c(=O)[nH]c(=O)n3C)n2CC(O)COc2ccc(Cl)cc2Cl)n1 (stereo not given) | 21.6 | 13.2* | 25.1 | 47.6 | 4.2 | 72.5
Cc1ccc(C(=O)N2CCN3C(=O)c4ccccc4C23c2ccc(Cl)cc2)cc1 (stereo not given) | 7.7 | 33.5* | 13.3 | 66.4 | 9.9 | 61.0
